According to ChEMBL document CHEMBL1144529, “A library of novel hydroxamic acids targeting the metallo-protease family: design, parallel synthesis and screening” (Bioorg Med Chem, 2007):

Target: T1, Aminopeptidase N (Sus scrofa, UniProt P15145)
T1 sequence (P15145 whole entry): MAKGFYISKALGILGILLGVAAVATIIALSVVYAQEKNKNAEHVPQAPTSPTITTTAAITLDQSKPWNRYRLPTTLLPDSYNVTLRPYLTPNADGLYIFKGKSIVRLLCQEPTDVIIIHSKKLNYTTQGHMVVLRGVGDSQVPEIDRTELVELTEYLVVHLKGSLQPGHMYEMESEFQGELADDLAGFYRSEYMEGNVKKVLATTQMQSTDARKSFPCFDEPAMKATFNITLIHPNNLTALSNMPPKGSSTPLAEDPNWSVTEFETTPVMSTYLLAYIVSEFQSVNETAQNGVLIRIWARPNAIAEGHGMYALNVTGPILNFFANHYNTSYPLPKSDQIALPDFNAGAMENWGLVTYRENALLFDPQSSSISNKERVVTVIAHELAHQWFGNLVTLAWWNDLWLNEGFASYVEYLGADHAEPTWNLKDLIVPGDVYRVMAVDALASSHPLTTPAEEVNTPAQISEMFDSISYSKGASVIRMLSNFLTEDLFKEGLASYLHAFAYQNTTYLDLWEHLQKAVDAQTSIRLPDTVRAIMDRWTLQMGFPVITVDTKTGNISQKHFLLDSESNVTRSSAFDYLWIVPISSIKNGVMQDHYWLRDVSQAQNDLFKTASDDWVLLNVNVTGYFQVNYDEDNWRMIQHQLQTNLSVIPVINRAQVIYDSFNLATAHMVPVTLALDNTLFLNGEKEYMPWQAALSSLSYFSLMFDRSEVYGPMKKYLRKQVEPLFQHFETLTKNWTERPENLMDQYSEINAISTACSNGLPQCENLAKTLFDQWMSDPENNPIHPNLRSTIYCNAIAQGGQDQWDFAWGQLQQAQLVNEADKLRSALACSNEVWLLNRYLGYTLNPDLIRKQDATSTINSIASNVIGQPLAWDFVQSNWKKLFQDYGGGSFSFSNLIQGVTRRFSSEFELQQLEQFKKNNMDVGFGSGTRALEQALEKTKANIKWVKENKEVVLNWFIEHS
Test: Inhibition of microsomal […] aminopeptidase in pig kidney
Method in brief: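 Porcine kidney microsomal APN, ammonium sulfate suspension diluted 600-fold in Tris-HCl (25 mM, pH 7.4). Activity compared with enzyme run without inhibitor.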

Compound | IC50
O=C(NO)C(Cc1ccccc1)C(=O)NCc1ccccc1 (centres undefined) | > 10000 nM
CC(C)CC(C(=O)NO)C(=O)NCCCc1ccccc1 (centres undefined) | 528 nM
CC(C)CC(C(=O)NO)C(=O)NCCc1ccccc1 (centres undefined) | 984 nM
CC(C)CC(C(=O)NO)C(=O)NCc1ccc(Cl)cc1 (centres undefined) | 2520 nM
CC(C)CC(C(=O)NO)C(=O)NCc1ccccc1 (centres undefined) | 590 nM
CC(C)CC(C(=O)NO)C(=O)NCCCCc1ccccc1 (centres undefined) | 82 nM
O=C(NO)C(Cc1cccc(Oc2ccccc2)c1)C(=O)NCc1ccccc1 (centres undefined) | > 10000 nM
CC(C)CC(C(=O)NO)C(=O)N1CCC(Cc2ccccc2)CC1 (centres undefined) | 452 nM
O=C(NO)C(Cc1ccccc1)C(=O)NCCCCc1ccccc1 (centres undefined) | > 10000 nM
Cn1c(CC(C(=O)NO)C(=O)NCc2ccccc2)nc2ccccc21 (centres undefined) | 718 nM
O=C(NO)C(Cc1cccc(Oc2ccccc2)c1)C(=O)NCCCCc1ccccc1 (centres undefined) | > 10000 nM
CC(C)CC(C(=O)NO)C(=O)NC1CCc2ccccc2C1 (centres undefined) | 3040 nM
CC(C)CC(C(=O)NO)C(=O)NCc1cccc(Oc2ccccc2)c1 (centres undefined) | 443 nM
CC(C)CC(C(=O)NO)C(=O)NCc1ccc(F)cc1 (centres undefined) | 3000 nM
